Activity calls are given as the source filed them. The rule behind the calls is not given here.
Experiments:
Type in all cases: functional, cell-based
[1] = tested on: RAW264.7; assay: Antiinflammatory activity in mouse RAW264.7 cells assessed as inhibition of LPS-induced ICAM1 mRNA expression pretreated for 30 mins followed by LPS-stimulation and measured after 24 hrs by trizol reagent based qRT-PCR analysis
How it was run: (§1)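 RAW 264.7 macrophages were grown in DMEM with 10% FBS and penicillin/streptomycin at 37 °C, 5% CO2. Cells were plated at 7.0 × 10^5/plate and incubated overnight, then pretreated 30 min with compound at 2.5 or 10 μM before LPS at 1.0 μg/mL for 24 h. Total RNA was extracted and qPCR was run, with each gene normalized to β-actin. Values are % of LPS control, mean ± SEM of three independent experiments, Student's t test.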

[2] = tested on: RAW264.7; assay: Antiinflammatory activity in mouse RAW264.7 cells assessed as inhibition of LPS-induced TNFalpha production pretreated for 30 mins followed by LPS-stimulation and measured after 24 hrs by ELISA
How it was run: (§2)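 RAW 264.7 cells were seeded at 400 000 per well in DMEM and held for 24 h at 37 °C, 5% CO2. They were pretreated 30 min with vehicle or compound at 1, 2.5, 5 or 10 μM, then stimulated with LPS at 0.5 μg/mL for 24 h. Supernatant cytokine was measured by ELISA. IC50 was taken from the concentration series, and significance was tested against LPS vehicle.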

[3] = tested on: RAW264.7; assay: Antiinflammatory activity in mouse RAW264.7 cells assessed as inhibition of LPS-induced IL-6 production pretreated for 30 mins followed by LPS-stimulation and measured after 24 hrs by ELISA; how it was run: as §2
[4] = tested on: RAW264.7; assay: Antiinflammatory activity in mouse RAW264.7 cells assessed as inhibition of LPS-induced IL-6 mRNA expression pretreated for 30 mins followed by LPS-stimulation and measured after 24 hrs by trizol reagent based qRT-PCR analysis; how it was run: as §1
[5] = tested on: RAW264.7; assay: Antiinflammatory activity in mouse RAW264.7 cells assessed as inhibition of LPS-induced TNFalpha mRNA expression pretreated for 30 mins followed by LPS-stimulation and measured after 24 hrs by trizol reagent based qRT-PCR analysis; how it was run: as §1
[6] = tested on: RAW264.7; assay: Antiinflammatory activity in mouse RAW264.7 cells assessed as inhibition of LPS-induced COX2 mRNA expression pretreated for 30 mins followed by LPS-stimulation and measured after 24 hrs by trizol reagent based qRT-PCR analysis; how it was run: as §1
[7] = tested on: RAW264.7; assay: Antiinflammatory activity in mouse RAW264.7 cells assessed as inhibition of LPS-induced IL1beta mRNA expression pretreated for 30 mins followed by LPS-stimulation and measured after 24 hrs by trizol reagent based qRT-PCR analysis; how it was run: as §1
[8] = tested on: RAW264.7; assay: Antiinflammatory activity in mouse RAW264.7 cells assessed as inhibition of LPS-induced […] mRNA expression pretreated for 30 mins followed by LPS-stimulation and measured after 24 hrs by trizol reagent based qRT-PCR analysis; how it was run: as §1

Row | Structure (SMILES) | inhibition [1] | IC50 [2] [µM] | IC50 [3] [µM] | inhibition [4] | inhibition [5] | inhibition [6] | inhibition [7] | inhibition [8] | inhibition [2] | inhibition [3]
1 | C=C(C)[C@H](O)Cc1c(O)ccc(C(=O)/C=C/c2ccccc2)c1O | Active | 1.2 | 1.1 | Active | Active | Active | Active | Active |  | 
2 | C=C(C)C(O)Cc1c(O)ccc(C(=O)/C=C/c2ccccc2)c1O (racemic) | Active | 1.6 | 1.1 | Active | Active | Active | Active | Active |  | 
3 | C=C(C)[C@@H](O)Cc1c(O)ccc(C(=O)/C=C/c2ccccc2)c1O |  |  |  |  |  |  |  |  | inactive | inactive

Reference: ChEMBL document CHEMBL4480458, “Synthesis and Anti-inflammatory Evaluation of ( R)-, ( S)-, and (±)-Sanjuanolide Isolated from Dalea frutescens” (J Nat Prod, 2019)
